Most compounds without a hit are left out; they make up all but 1.5% or so of the library.
OXTR agonist = human OXTR agonists, primary screen, fluorescence, CHO-OTR cells, Fluo-8 calcium; Oxytocin receptor (Homo sapiens), P30559; Fluo-8 calcium fluorescence; normalized: DMSO 0%, oxytocin 100%; activation, % at 3 µM; 320,000 tested, 0.32% active; AID 2435, 2010;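 active means activation above the mean of all tested compounds plus 3 SD, cutoff set per screening run, cut at about 20% in these data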;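 further: peak over basal fluorescence ratio from a 100 s FLIPR kinetic read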
Target sequence (P30559 whole entry, looked up): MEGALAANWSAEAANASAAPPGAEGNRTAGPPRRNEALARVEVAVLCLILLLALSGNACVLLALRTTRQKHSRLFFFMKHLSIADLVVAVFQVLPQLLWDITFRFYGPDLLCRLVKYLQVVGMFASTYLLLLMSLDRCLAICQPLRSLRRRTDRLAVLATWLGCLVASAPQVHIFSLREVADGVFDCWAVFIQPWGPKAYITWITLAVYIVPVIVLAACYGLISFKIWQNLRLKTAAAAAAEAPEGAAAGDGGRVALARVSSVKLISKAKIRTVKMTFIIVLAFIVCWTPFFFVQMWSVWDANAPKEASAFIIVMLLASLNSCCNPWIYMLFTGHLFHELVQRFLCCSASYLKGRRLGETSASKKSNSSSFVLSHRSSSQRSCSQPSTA
OXTR potentiate = human OXTR potentiators, primary screen, fluorescence, CHO-OTR cells, Fluo-8 calcium. 320,000 tested, 0.061% active. activation, % at 3 µM. Fluo-8 calcium fluorescence, potentiator mode; 0% = oxytocin EC15, 100% = EC100. Oxytocin receptor (Homo sapiens), P30559;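 active means activation above that plate's cutoff, the mean activation of tested compounds plus 3 SD, cut at about 6.6% in these data, passing the limit was not always enough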;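 further: 100% uses oxytocin at 75 nM as the full agonist control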
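Assay system: CHO cell line stably expressing human OTR. Reagent: EC15 oxytocin agonist. Dosing: single dose, 3.0 µM nominal final compound concentration. Timing: compound 6 min at room temperature before oxytocin, 100 s read. Signal: kinetic Fluo-8 calcium fluorescence. Controls: oxytocin EC15 low and EC100 high.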
M4 ag = human M4 muscarinic receptor agonists, primary screen, CHO-K1 cells, Fluo-8 calcium fluorescence; Muscarinic acetylcholine receptor M4 (Homo sapiens), P08173; CHO-K1 hM4/Gqi5; vehicle 0%, full acetylcholine response 100%; activation, % at 3 µM; 360,000 tested, 0.14% active; AID 624127, 2012;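 active means activation above the run mean over all test wells plus 3 SD, cut at about 32% in these data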;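 further: peak over basal fluorescence ratio per well then scaled between controls; 0% = DMSO wells and 100% = acetylcholine at EC100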
M4 antag = human M4 muscarinic receptor antagonists, primary screen, CHO cells, Fluo-8 calcium fluorescence; CHO-hM4 cells, ACh EC80; 360,000 tested, 0.73% active; Muscarinic acetylcholine receptor M4 (Homo sapiens), P08173; inhibition, % at 3 µM;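 active means inhibition above its plate's cutoff, the mean inhibition of sample wells plus 3 SD, cut at about 27% in these data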;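 further: 0% = acetylcholine EC80 with DMSO and 100% = DMSO without agonist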
V1aR counter = agonists of human V1a receptor, primary screen, counter-screen for OXTR agonist project, fluorescence, CHO-V1R cells; activation, % at 3 µM; AID 2797, 2010; 320,000 tested, 0.25% active; Vasopressin V1a receptor (Homo sapiens), P37288; Fluo-8 calcium fluorescence, agonist mode; 0% DMSO, 100% 3 nM vasopressin;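 active means activation above the mean activation of all tested compounds plus 3 SD, per screening run, cut at about 20% in these data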;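 further: signal is peak over basal fluorescence ratio across a 100 second FLIPR read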
CHRM4 PAM = human M4 muscarinic receptor positive allosteric modulators, primary screen, CHO-K1 cells, Fluo-8 calcium fluorescence. CHO-K1 hM4/Gqi5, ACh EC20; 0% = ACh EC20, 100% = maximal ACh. activation, % at 3 µM. 360,000 tested, 0.4% active. AID 624126, 2012;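 active means activation above its plate's cutoff, the mean activation of sample wells plus 3 SD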
OXTR ag confirm = human OXTR agonists, confirmation, fluorescence, CHO-OTR cells, triplicate; 390 tested, 20% active; AID 434963, 2010; Fluo-8 calcium fluorescence, agonist; activation, % at 3 µM; shares compounds with OXTR agonist;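 active means mean activation above about 20% derived from the earlier single-dose screen, limit read from the data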;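 further: peak over minimum fluorescence ratio per well during a 100 second FLIPR read; 0% = DMSO alone and 100% = oxytocin high control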
V1aR counter 3x = V1a receptor agonists, calcium signal, counter-screen for OXTR agonist project, triplicate, fluorescence, CHO-V1R cells. shares compounds with OXTR agonist. Fluo-8 calcium fluorescence. activation, % at 3 µM. 390 tested, 10% active. AID 434991, 2010;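 active means mean activation over triplicate exceeds the hit threshold set in the earlier primary screen, cut at about 20% in these data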;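 further: peak over basal fluorescence ratio within a 100 second read; 0% = DMSO alone and 100% = 3 nM vasopressin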
The depositor's hits bear a star; / = no result shown.

SMILES | OXTR agonist | OXTR potentiate | M4 ag | M4 antag | V1aR counter | CHRM4 PAM | OXTR ag confirm | V1aR counter 3x
CNc1c(NS(=O)(=O)c2ccc3c(c2)CCCC3)c(=O)oc2ccccc12 | 1 | -7 | 2 | 3 | 1 | -3 | / | /
CC1(C)CC(=O)c2c(n(-c3cccc4ccccc34)ccc2=O)C1 | -1 | -10 | 1 | 1 | 1 | 5 | / | /
CC1=NN(c2ccc(Cl)cc2)C(=O)C1C(c1ccccc1O)c1c(C)[nH]n(-c2ccc(Cl)cc2)c1=O (stereo unspecified) | 20* | -9 | 23 | 3 | 13 | 7 | 0 | 1
O=C(NC(=S)NNC(=O)[C@H]1C[C@@H]1c1ccccc1)c1ccc(F)cc1 | 35* | -19 | 8 | 1 | 18 | -7 | 22* | 39*
O=c1oc2cc(O)ccc2cc1-c1nc2c(s1)CCc1ccccc1-2 | 26* | -5 | 16 | 14 | 14 | 7 | 160* | 181*
O=[N+]([O-])c1cccc(C2NCC(c3ccccc3Cl)c3c2[nH]c2ccccc32)c1 (stereo unspecified) | 243* | -22 | 5 | 2 | 345* | -8 | / | /
Cc1cccc(C(=O)OCCN2CCOCC2)c1 | 0 | -9 | 0 | 7 | 0 | 0 | / | /
Cc1nn(C)cc1C(C(=O)NC1CCCCC1)N(C(=O)Cc1cccs1)c1ccc(C(C)C)cc1 (stereo unspecified) | 22* | -19 | 0 | -1 | 1 | 8 | 5 | 3
COC(=O)CN1C(=O)N/C(=C/c2ccccc2OC)C1=O | -1 | -15 | 2 | -1 | 0 | -3 | / | /
NC(=O)c1c(NC(=O)c2ccncc2)sc2c1CCCCCC2 | 24* | -8 | 19 | 5 | 13 | -6 | 14 | 21*
COc1ccc(CC(=O)NC(=S)Nc2ccc(S(=O)(=O)NC(C)(C)C)cc2)cc1 | 20* | -23 | 21 | 10 | 17 | -5 | 17 | 15
COc1ccc(-c2csc(C(C)(O)c3ccccc3)n2)cc1OC (stereo unspecified) | / | / | 2 | -6 | / | 6 | / | /
Cc1ncc(CN2CCC(CO)(CCOc3ccccc3)CC2)s1 | 21* | -7 | 0 | 0 | 0 | -16 | 0 | 0
C=C(C)COc1ccc(-c2ncnc(C(F)(F)F)c2-c2ccccc2)c(O)c1 | 2 | -13 | 3 | 27* | 3 | -12 | / | /
CS(=O)(=O)Oc1ccc2c(c1)O/C(=C\c1cccnc1)C2=O | 1 | -1 | 5 | -9 | 2 | -4 | / | /
CCC(C)N1C(=O)/C(=C/c2c(NCCCOC(C)C)nc3c(C)cccn3c2=O)SC1=S (stereo unspecified) | 21* | -7 | 8 | 20 | 18 | -8 | 37* | 85*
CN(C)CC1CCC/C(=C/c2ccc(Cl)cc2)C1=O (stereo unspecified) | / | / | 1 | -8 | / | -1 | / | /
C=C(C)COc1ccc(-c2ncnc(C(F)(F)F)c2-c2ccc(OC)cc2)c(O)c1 | -1 | -16 | 8 | 25 | 0 | -15 | / | /
Cc1cc(C(C)(C)C)c(O)c(C(C)(C)C)c1 | 0 | -5 | 1 | -9 | 2 | -1 | / | /
CCOc1cccc(/C=C2\NC(=S)N(c3ccccc3)C2=O)c1O | 24* | -24 | 9 | 0 | 12 | -11 | 8 | 10
CCc1cc(CNC(=O)c2cc(COc3ccc(C)nc3)on2)on1 | 1 | 5 | 2 | 2 | 2 | -3 | / | /
O=C(C1CCCCC1)N1CCCc2ccccc21 | 30* | -20 | 0 | -8 | -1 | 6 | 5 | 0
COc1ccc2nc(NC(=O)c3ccccc3O)sc2c1 | 20* | -25 | 2 | -26 | 16 | -2 | 11 | 9
CCCCOc1ccc(CSCCN)cc1Cl | 21* | -13 | 13 | 15 | 13 | 2 | 7 | 2
CCOC(=O)C1=C(N)N2C(=O)C(C)SC2=C(C(=O)OC)C1c1ccccc1OC (stereo unspecified) | 31* | -18 | 0 | 2 | 13 | 6 | 7 | 8
SMILES | OXTR agonist | OXTR potentiate | M4 ag | M4 antag | V1aR counter | CHRM4 PAM | OXTR ag confirm | V1aR counter 3x
Cc1ccc(-c2nn(-c3ccccc3)cc2C2CC(c3cccs3)=NN2C(=O)CCCC(=O)O)cc1 (stereo unspecified) | 23* | -12 | 4 | -8 | 19 | 11 | 7 | 2
Cc1cc(C)c(C)c(S(=O)(=O)N2CCC(C(=O)N3CCCC3)CC2)c1C | -2 | 0 | 5 | 4 | 1 | 7 | / | /
Cc1ccc(-c2cc(NC(=O)c3ccccc3)on2)cc1 | 20* | -18 | 8 | -13 | 10 | 7 | 7 | 5
O=S(CC(O)c1ccccc1)c1ccccc1 (stereo unspecified) | / | / | 1 | 4 | / | -4 | / | /
COc1ccc(/C=C(\NC(=O)c2ccc(OC)cc2)C(=O)N2CCCCC2)cc1 | / | / | 1 | -7 | / | -2 | / | /
COc1cccc(N(CC(=O)NC2CCCCC2)C(=O)CCCC(=O)Nc2ccccn2)c1 | -1 | -5 | 0 | -2 | 0 | 0 | / | /
CCCCCN(C(=O)CCC(=O)OC(C)C(=O)Nc1ccccc1C)c1c(N)n(CCCC)c(=O)[nH]c1=O (stereo unspecified) | / | / | 0 | -6 | / | 7 | / | /
O=C(NNC(=S)NC(=O)c1ccccc1)c1cccc([N+](=O)[O-])c1 | 29* | -13 | 7 | -5 | 14 | 1 | 16 | 21*
O=C1NC[C@@H](Cc2cccc3ccccc23)N(CC2(c3ccccc3)CC2)C1=O | 23* | -10 | 2 | 12 | 1 | 17 | 0 | 0
CC(C)NC(=O)C1(C)CN(S(C)(=O)=O)CC(=O)N1Cc1cccc(F)c1 (stereo unspecified) | / | / | 1 | -1 | / | 7 | / | /
S=C(Nc1ccccc1)Nc1cc(Cl)ccc1Oc1ccccc1 | -2 | -4 | -2 | 4 | -1 | 4 | / | /
